Rows were chosen to be rich in hits. Some 2.2% of all compounds tested hit in one or more screens of this group.
NR2E3 ag-1: activates human NR2E3 receptor. Q9Y5X4. CHO-S Gal4-NCOR/VP16-NR2E3 two-hybrid, luciferase. inhibition of corepressor binding, % at 3.98 µM. 360,000 compounds, 0.35% hits. AID 602229;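 active = inhibition above the mean of all tested compounds plus 3 SD, cut at about 70% in these data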;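 also: 0% = DMSO with NR2E3 transfected cells and 100% = cells lacking NR2E3 construct; higher means lower luciferase signal from less NR2E3 corepressor binding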
COUP-TFII inh: blocks human COUP-TFII nuclear receptor; 370,000 compounds, 0.7% hits; HEK293T NGFI-A luciferase reporter, luminescence; inhibition, % at 8.6 µM; P24468;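 active = inhibition above a per-plate cutoff, mean inhibition of test wells between control levels plus 3 SD, cut at about 38% in these data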;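 also: cells cotransfected with COUP-TFII expression vector driving the NGFI-A reporter; 0% = median of COUP-TF2 test wells and 100% = reporter-only cells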
Target sequence (P24468 whole entry, looked up): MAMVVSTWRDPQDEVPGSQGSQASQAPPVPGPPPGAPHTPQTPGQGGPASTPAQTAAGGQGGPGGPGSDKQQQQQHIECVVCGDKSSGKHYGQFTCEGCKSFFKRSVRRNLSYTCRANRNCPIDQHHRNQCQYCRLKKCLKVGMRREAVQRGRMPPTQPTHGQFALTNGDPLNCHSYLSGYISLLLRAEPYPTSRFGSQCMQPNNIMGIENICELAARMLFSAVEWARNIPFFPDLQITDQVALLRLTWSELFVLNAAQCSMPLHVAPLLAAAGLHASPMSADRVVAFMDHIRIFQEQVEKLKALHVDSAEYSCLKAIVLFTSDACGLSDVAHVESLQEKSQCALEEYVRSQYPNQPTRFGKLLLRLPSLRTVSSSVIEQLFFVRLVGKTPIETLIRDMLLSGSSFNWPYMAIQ
SMARCA2 act: increases SMARCA2 function in MMTV reporter cells; 370,000 compounds, 1% hits; activation, % at 9.1 µM; MG213 cells, MMTV-luciferase reporter, dexamethasone, overnight; in the data active = activation above about 7.8%;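 also: 0% = vehicle wells and 100% = reference activator wells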
GalR3 antag: human GalR3 antagonism; inhibition, % at 3 µM; AID 651719; 360,000 compounds, 0.44% hits; O60755; HEK293 GalR3-CNG cAMP membrane potential fluorescence; galR3 body fused to GalR1 C-terminus;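 active = inhibition above the screen-wide average plus 3 SD, cut at about 13% in these data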;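 also: forskolin and galanin both at EC90 stimulate the cells; cAMP rise reported by CNG channel membrane potential dye signal; 0% = forskolin plus galanin with DMSO and 100% = forskolin alone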
Target sequence (O60755 1-299 limits assumed): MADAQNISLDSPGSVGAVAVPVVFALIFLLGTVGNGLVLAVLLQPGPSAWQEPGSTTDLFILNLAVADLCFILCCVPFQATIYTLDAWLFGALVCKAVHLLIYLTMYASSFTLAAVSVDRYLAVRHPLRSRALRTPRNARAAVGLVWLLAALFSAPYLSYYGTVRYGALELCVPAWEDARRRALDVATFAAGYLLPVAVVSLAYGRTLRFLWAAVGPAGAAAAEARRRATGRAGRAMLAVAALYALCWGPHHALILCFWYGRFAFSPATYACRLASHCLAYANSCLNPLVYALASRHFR
NR2E3 ag-2: activates human photoreceptor nuclear receptor NR2E3; Q9Y5X4; GST-NR2E3/biotin-RetCOR TR-FRET, 1536-well; inhibition of corepressor binding, % at 4.78 µM; 320,000 compounds, 0.12% hits;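 active = percent inhibition above the cutoff of mean plus 3 SD of all tested compounds, set per screening campaign, cut at about 20% in these data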;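 also: 0% = DMSO wells and 100% = biotin wells as full block of FRET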
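Material: NR2E3–RetCOR corepressor complex | Quantity: 1.35 nM GST-tagged NR2E3 final | Schedule: 5 h at 4 °C | Replication: Singlicate compound wells | Reagent: RetCOR corepressor, biotinylated, 7 nM | Controls: Biotin wells as high control, 0.6% DMSO wells as low control | Signal: TR-FRET, Eu(K)-anti-GST donor, streptavidin-D2 acceptor, ex 340, em 617/671 nm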
NR2E3 ag confirm: confirmation of human NR2E3 agonists. shares compounds with NR2E3 ag-1. CHO-S mammalian two-hybrid NR2E3-NCOR, luciferase luminescence. inhibition, % at 3.98 µM. 2,300 compounds, 51% hits. AID 624378;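 active = average inhibition above a cutoff equal to the mean inhibition of all tested compounds plus one SD, cut at about 70% in these data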;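 also: 0% = DMSO in NR2E3 cells and 100% = DMSO in cells lacking NR2E3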
GAL4-VP16 luc: counter-screen for NR2E3 agonists: GAL4-VP16 reporter inhibitors. inhibition, % at 3.98 µM. 2,300 compounds, 29% hits. shares compounds with NR2E3 ag-1. CHO-S GAL4-VP16 luciferase reporter, luminescence;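 active = mean inhibition above a cutoff equal to the average over all tested compounds plus one standard deviation, cut at about 70% in these data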;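 also: luciferase from a UAS reporter driven by GAL4-VP16 transactivation; 0% = DMSO with VP16-transfected cells and 100% = DMSO with cells lacking VP16; higher means less reporter light so more repression of VP16 activity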
GalR3 antag conf: confirmation of human galanin receptor 3 antagonists. shares compounds with GalR3 antag. HEK293 GalR3 CNG cAMP biosensor, membrane potential fluorescence; galR3 fused to GalR1 carboxy tail; challenged with forskolin and galanin at EC90. inhibition, % at 3 µM. 1,600 compounds, 59% hits;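 active = inhibition above the primary screen's cutoff, the mean inhibition of all screened compounds plus 3 SD, cut at about 13% in these data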;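 also: 0% = forskolin plus galanin and 100% = forskolin alone with DMSO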
HEK-CNG parental: parental cell agonism counter-screen for GalR3 antagonists; HEK293-CNG parental cells, cAMP membrane potential fluorescence; normalised: DMSO wells 0%, forskolin wells 100%; AID 652268; 1,600 compounds, 10% hits; shares compounds with GalR3 antag; activation, % at 3 µM; in the data active = activation above about 1.3%
SMARCA2 act conf: SMARCA2 activation, confirmation screen; activation, % at 9.1 µM; shares compounds with SMARCA2 act; 3,500 compounds, 30% hits; AID 652260; MG213 cells, MMTV-luciferase with dexamethasone, luminescence, overnight; MG213 cells expressing E1A, Rb sequestered; DMSO wells 0%, reference activator 100%;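 active = activation above its plate's cutoff, the mean activation of tested wells plus 3 SD, cut at about 7.9% in these data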
GAL4-VP16 Luc: counter-screen for SMARCA2 activators: GAL4-VP16 luciferase reporter activation; 3,500 compounds, 41% hits; shares compounds with SMARCA2 act; activation, % at 9.1 µM; HEK293 GAL4-VP16 pG5luc reporter, luciferase luminescence; scaled: DMSO wells 0%, SAHA wells 100%;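 active = activation above the solvent-only control well mean plus 3 SD, averaged across control plates, cut at about 5.2% in these data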
Gal4-VP16 ctr: inhibits VP16 reporter, flagging COUP-TFII antagonist hits | inhibition, % at 8.5 µM | 2,500 compounds, 25% hits | shares compounds with COUP-TFII inh | HEK293 Gal4-VP16 luciferase reporter, luminescence; in the data active = inhibition above about 13%
NR2F2 inh conf: confirmation of human COUP-TFII (NR2F2) inhibitors | shares compounds with COUP-TFII inh | HEK293 NGFI-A luciferase reporter, luminescence | inhibition, % at 8.5 µM | 2,500 compounds, 45% hits | AID 687008;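 active = mean inhibition over three repeats above a set limit taken from the earlier primary screen, cut at about 38% in these data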;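 also: 100% = cells given the luciferase reporter alone without the COUP-TF2 vector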
The depositor's hits bear a star; · = no result given.

SMILES | NR2E3 ag-1 | COUP-TFII inh | SMARCA2 act | GalR3 antag | NR2E3 ag-2 | NR2E3 ag confirm | GAL4-VP16 luc | Gal4-VP16 ctr | NR2F2 inh conf | others
O=C(NCc1ccccc1)OCCN1C(=O)CCC12CCC(c1ccc(Cl)cc1)CC2 (centres undefined) | · | 7 | -3 | · | · | · | · | · | ·
Cc1ccc(/C=C2/CNC/C(=C/c3ccc(C)cc3)C2=O)cc1 | 65 | 47* | 15* | -1 | · | 15 | -10 | 54* | 50* | SMARCA2 act conf=-12;GAL4-VP16 Luc=-3
O=C(Nc1ccccc1F)c1ccc(CN2CCc3ccccc3C2)cc1 | -34 | 2 | 0 | -11 | 1 | · | · | · | ·
CC(=O)/C(N=Nc1ccc2c(c1)OCCO2)=C(\C)O | 52 | 68* | -7 | -7 | -2 | 31 | 12 | -122 | -36
CC[C@H](CO)Nc1nc(Nc2cccc(Cl)c2)c2ncn(C(C)C)c2n1 | 92* | 4 | 1 | -5 | 3 | 74* | 66 | · | ·
COc1ccc(NC(=O)/C(Cl)=C(/Cl)S(=O)(=O)Cc2ccccc2)cn1 | 83* | 66* | -9 | -4 | · | 98* | 27 | 39* | 59*
Clc1ccc(OCCN2CCN(c3ncnc4sccc34)CC2)cc1 | 89* | 70* | -8 | 93* | -2 | 98* | 93* | 1 | 64* | GalR3 antag conf=107*;HEK-CNG parental=0
Cc1ccc(-n2ncc3c(SCc4cccnc4)ncnc32)c(C)c1 | 54 | 29 | -9 | 60* | · | 81* | 63 | · | · | GalR3 antag conf=98*;HEK-CNG parental=0
CCN1/C(=C/c2ccc3cccc(C)c3[n+]2CC)Sc2ccccc21 | 86* | 74* | -7 | 49* | -6 | 97* | 85* | 19* | 66* | GalR3 antag conf=45*;HEK-CNG parental=10*
CCN1/C(=C\c2ccc3cc(C)ccc3[n+]2CC)Sc2cc(C)c(C)cc21 | 85* | 67* | -12 | 59* | · | 98* | 87* | 8 | 53* | GalR3 antag conf=74*;HEK-CNG parental=6.3*
CNC(=O)c1ccc(-c2cc3onc(-c4ccccc4)c3c(=O)n2C)cc1 | -78 | -16 | 3 | -8 | · | · | · | · | ·
Cc1sc2ncnc(NCCc3ccc(S(N)(=O)=O)cc3)c2c1C | 89* | 66* | -2 | 59* | 2 | 94* | 77* | 10 | 61* | GalR3 antag conf=109*;HEK-CNG parental=0
C/C(=N\NC(=O)Cc1cccs1)c1ccco1 | · | -17 | -1 | · | · | · | · | · | ·
O=C(O)CSCC(=O)Nc1ccc(C2CCCCC2)cc1 | 72* | 90* | -10 | -6 | 1 | 61 | 70 | 83* | 77*
Cc1nn(C)c(C)c1CN(Cc1nc(CCC(C)C)no1)C(C)C | 86* | 66* | -6 | 92* | 1 | 99* | 87* | 3 | 62*
O=C(c1ccc(S(=O)(=O)Cc2ccccc2F)c([N+](=O)[O-])c1)N1CCCC1 | -18 | -2 | -3 | -2 | 2 | · | · | · | ·
Cc1ccc(NS(=O)(=O)c2ccc(C(=O)N3CCN(c4ncccn4)CC3)cc2)cc1 | 83* | 39* | -5 | -6 | -1 | 74* | 57 | -2 | 14
N#Cc1cc2c(nc1SCC(N)=O)CCCCC2 | -82 | -27 | 7 | -1 | -3 | · | · | · | ·
Clc1ccccc1C(c1ccccc1)(c1ccccc1)n1ccnc1 | 60 | 17 | -4 | 1 | -28 | 70 | 54 | · | ·
Cc1ccnc(SCC(=O)Nc2sc3c(c2C#N)CCCC3)n1 | 85* | 37 | -6 | 43* | 2 | 92* | 85* | · | · | GalR3 antag conf=95*;HEK-CNG parental=0
Cc1cc(C)nc(SCC(=O)Nc2ccnc3ccccc23)n1 | 84* | 65* | -5 | 55* | 1 | 92* | 83* | 3 | 60* | GalR3 antag conf=121*;HEK-CNG parental=0
Clc1ccc(Nc2nc(-c3ccncc3)cs2)cc1 | -10 | -17 | 3 | -5 | 3 | · | · | · | ·
Cc1[nH]c(=S)c(C#N)c(C)c1C(=O)Nc1ccccc1 | 12 | 15 | 2 | 0 | 8 | · | · | · | ·
Cc1cc(/C=N/n2cnnc2)c(C)n1-c1ccc(OCc2ccc(Cl)cc2)cc1 | 102* | 68* | -3 | 41* | 3 | 98* | 87* | 41* | 88* | GalR3 antag conf=64*;HEK-CNG parental=1
CC(CCCC(C)(C)O)NC(=O)c1cc(COc2ccc3ncccc3c2)on1 (centres undefined) | 62 | 60* | -5 | 15* | 0 | 88* | 75* | 10 | 48* | GalR3 antag conf=50*;HEK-CNG parental=0
SMILES | NR2E3 ag-1 | COUP-TFII inh | SMARCA2 act | GalR3 antag | NR2E3 ag-2 | NR2E3 ag confirm | GAL4-VP16 luc | Gal4-VP16 ctr | NR2F2 inh conf | others
O=c1c2ccccc2nc(/C=C/c2cccc([N+](=O)[O-])c2)n1CCO | -7 | -15 | 3 | -5 | 0 | · | · | · | ·
COc1ccc(CC2(CO)CCN(Cc3cccnc3)CC2)cc1 | -25 | 16 | -1 | -2 | 1 | · | · | · | ·
Cn1c(CN2CCCCC2)nc2cc(NC(=O)c3ccccc3)ccc21 | -19 | -14 | -4 | -6 | 3 | · | · | · | ·
CCC(=O)c1ccc(OCC(O)Cn2c(C)nc3ccccc32)cc1 (centres undefined) | 51 | 59* | -5 | 56* | 2 | 54 | 38 | 4 | 37 | GalR3 antag conf=7;HEK-CNG parental=0
O=C(COC(=O)c1n[nH]c2ccccc12)Nc1cccc(S(=O)(=O)N2CCOCC2)c1 | -10 | 9 | -1 | -1 | · | · | · | · | ·
COc1ccc(NC(=O)C2Cc3c(-c4ccc5c(c4)OCO5)ccnc3O2)cc1OC (centres undefined) | 84* | 66* | -4 | 66* | · | 91* | 73* | 9 | 57* | GalR3 antag conf=74*;HEK-CNG parental=0
CCCCCC[n+]1ccccc1/C=C/c1ccc(N(C)C)cc1 | 88* | 92* | -14 | 16* | · | 98* | 80* | 25* | 89* | GalR3 antag conf=16*;HEK-CNG parental=41*

Assay outcomes as filed in PubChem BioAssay.
